Published values from different studies.
Compare with care: the assays were run in different laboratories.
Target: Serine/threonine-protein kinase 38-like (STK38L, Homo sapiens, UniProt Q9Y2H1)

SMILES | assay | setting | remaining binding
CN(C)C(=O)Cn1cc(-c2nc(C3(c4ccc(-c5cnc(N)nc5)cc4)CC3)no2)cn1 | cell-free assay, competition with immobilised ligand | 1 µM | 81%
O=C(c1ccc(Nc2nccc(-c3cc4ccccc4s3)n2)cc1)N1CCC(N2CCCC2)CC1 | binding, competition with immobilised ligand | 1 µM | 94%
C[C@@H](c1ccc(-n2cnc3c(N)ncnc32)cc1)N1CCc2nn(C)c(Cc3ccccc3)c2C1=O | binding, competition with immobilised ligand | 0.1 µM | 80%
Cc1cc(C)c(-n2ccn3nc(-c4cccnc4)cc23)cc1NC(=O)c1cc(C#N)cc(S(F)(F)(F)(F)F)c1 | binding, competition with immobilised ligand | 0.1 µM | 98.9%
C[C@H]1CCN(c2nccc(-c3cnn4ncccc34)n2)C1 | binding | 1 µM | 83%
O=C(Nc1c[nH]nc1C(=O)NC1CCNCC1)c1cc(F)cc(F)c1 | binding, competition with immobilised ligand | 1 µM | 93%
COc1ccc2cc(OCC3(C(=O)O)CN(C(=O)c4ccc(F)cc4)C3)ccc2c1 | binding, competition with immobilised ligand | 1 µM | 86%
C=CC(=O)N1CCC(C(=O)NCC(=O)N2CCN(c3nc(-c4cnc(N)nc4C(F)F)nc(N4CCOCC4)n3)CC2)CC1 | binding, competition with immobilised ligand | 1 µM | 97%
CC1CCCN1c1nccc(-c2cnn3ncccc23)n1 (stereo not shown) | binding | 1 µM | 100%
CC1=C(C#N)[C@@H](c2ccc3[nH]nc(C)c3c2)C(C#N)=C(c2ccc(Cl)cc2)N1 | binding, competition with immobilised ligand | 1 µM | 100%
O=C(c1ccc(Nc2ncc(Cl)c(-c3cc4ccccc4s3)n2)cc1)N1CCC(N2CCCC2)CC1 | binding, competition with immobilised ligand | 1 µM | 74%
N[C@H]1CCN(c2nccc(-c3cnn4ncccc34)n2)C1 | binding | 1 µM | 100%
Cc1nccc(COC(=O)N2C[C@@H]3[C@@H](CNC(=O)c4ccc5[nH]nnc5c4)[C@@H]3C2)n1 | cell-free assay, competition with immobilised ligand | 1 µM | 70%
F[C@@H]1CCN(c2nccc(-c3cnn4ncccc34)n2)C1 | binding | 1 µM | 100%
O=C(NCCCN1CCOCC1)c1ccc(Nc2nccc(-c3cc4ccccc4s3)n2)cc1 | binding, competition with immobilised ligand | 1 µM | 100%
CNC(=O)[C@@H]1CC[C@@H](n2c(-c3ccc4cnccc4c3)nc3ccc(C(=O)NCc4cccc(C(N)=O)c4)cc32)C1 | binding, competition with immobilised ligand | 1 µM | 100%
Cc1cnn2ncc(-c3ccnc(N(C)C)n3)c2c1 | binding | 1 µM | 100%
c1cncc(-c2cccc(Nc3nccc(NC4CCCCC4)n3)c2)c1 | binding, competition with immobilised ligand | 10 µM | 100%
c1cnn2ncc(-c3ccnc(N4CCC45COC5)n3)c2c1 | binding | 1 µM | 78%
COc1cnc(Nc2cccc(S(N)(=O)=O)c2)nc1N1CCN(c2ccccc2)CC1 | binding, competition with immobilised ligand | 1 µM | 96%
CN(c1nccc(-c2cnn3ncccc23)n1)C1CC1 | binding | 1 µM | 100%
O=S(=O)(NC1CCC(c2cc(F)ccc2F)(S(=O)(=O)c2ccc(Cl)cc2)CC1)C(F)(F)F (stereo not shown) | binding, competition with immobilised ligand | 1 µM | 75%
